Compounds with a hit are over-represented: about 2.1% of the library has one in this group of screens.
Runt-CBFb FRET: blocks binding of human RUNX1 Runt domain to CBFb. 220,000 tested, 0.46% active. Q01196+Q13951. Cerulean-Runt/Venus-CBFb FRET ratio 530/480, 1 h. AID 1496. inhibition, % at 20 µM;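 active means inhibition over about 50% at 20 µM in the single-dose screen, limit read from the data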
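Measured by: fluorescence energy transfer, 422 nm excitation, 530/480 nm emission; Assay system: Cerulean-Runt domain; Medium: Tris pH 7.5 buffer with BSA; Measure: loss of energy transfer signal; Controls: 5 µM unlabeled CBFb as full-inhibition high control; Incubation: protein complex preformed 1 h, compound exposure 1 h, room temperature, dark.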
Runt-SMMHC FRET: Runt domain-CBFb-SMMHC interaction inhibition. Q01196+Q13951. Cerulean-Runt/Venus-CBFb-SMMHC FRET ratio 530/480, 1 h. inhibition, % at 20 µM. 220,000 tested, 0.74% active. AID 1434;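 active means mean inhibition across duplicate retests at 20 µM reaching about 50%, limit read from the data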;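 further: inhibitors lower the FRET ratio by blocking Runt binding to CBFb-SMMHC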
RanGTP-Imp inh: disruptors of Ran-importin-beta complex formation – biochemical, FRET, CFP-Ran, YFP-importin-beta, homogeneous, primary screen | cell-free CFP-Ran/YFP-importin-beta FRET ratio | inhibition, % (test concentration not listed) | 300,000 tested, 1.1% active | AID 2216;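 active means more than half of the replicate wells show a fall in the fluorescence ratio signal beyond about 16%, limit read from the data, passing the limit was not always enough; inconclusive means exactly half of the replicate wells pass the set limit; inactive means fewer than half of replicates pass the limit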
MEX-5 binding: C. elegans MEX-5 TCR-2 RNA binding activity; AID 1832; Q9XUB2; 300,000 tested, 0.38% active; MEX-5/FITC-TCR2 RNA binding, fluorescence polarization; hits give low values; activity score (negative = inhibition of binding), % at 10 µM;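 active means inhibition past about -25% in most replicates, and total fluorescence under double the plate's negative control median, limit read from the data; inconclusive means replicates evenly split on the limit, or fluorescence at least double controls; inactive means too little inhibition in most replicates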
KLK7 zymogen act: proKLK7 (human) activation, primary screen | purified proKLK7, EDANS-DABCYL substrate fluorescence; 100% is mature enzyme control, 0% vehicle | activation, % at 7 µM | 370,000 tested, 0.9% active;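 active means activation above the mean of all tested compounds plus 3 SD, computed per campaign excluding outliers beyond control limits, cut at about 13% in these data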
Target sequence (P49862 whole entry, looked up): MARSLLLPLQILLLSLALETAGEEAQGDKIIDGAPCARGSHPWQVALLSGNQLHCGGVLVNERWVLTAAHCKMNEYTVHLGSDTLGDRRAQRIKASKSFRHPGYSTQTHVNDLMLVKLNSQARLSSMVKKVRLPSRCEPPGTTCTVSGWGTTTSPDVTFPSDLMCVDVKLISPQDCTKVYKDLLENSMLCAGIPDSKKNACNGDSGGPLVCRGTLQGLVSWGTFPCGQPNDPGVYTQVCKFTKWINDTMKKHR
Each line names hits and unclear results; the compound was inactive in the other large screens.

Cc1cc(C)n(C(=O)CCCCCCCCC(=O)n2nc(C)cc2C)n1	none
Nc1ccc2nc(-c3ccccc3)c(-c3ccccc3)nc2c1	MEX-5 binding -40 (no result: Runt-CBFb FRET, Runt-SMMHC FRET)
COc1ccc2cc(C(=O)C3CCCN(Cc4cnc(N5CCOCC5)s4)C3)ccc2c1 (configuration not stated)	none
Fc1cccc(/C=N/Nc2ncnc3nc[nH]c23)c1	none
CN(Cc1ccccc1)C(=O)[C@@H]1CCCN1C(=O)[C@@H]1CCCN1C(=O)c1cccc2ccccc12	none (no result: Runt-CBFb FRET, Runt-SMMHC FRET, RanGTP-Imp inh, MEX-5 binding)
O=C1c2ccccc2C(c2nnnn2-c2ccc3c(c2)OCCO3)N1CCOc1ccccc1 (configuration not stated)	none (no result: Runt-CBFb FRET, Runt-SMMHC FRET, RanGTP-Imp inh, MEX-5 binding)
CCOC(=O)c1nn(-c2ccc3c(c2)OCO3)cc1O	KLK7 zymogen act 32 (no result: Runt-CBFb FRET, Runt-SMMHC FRET)
Cc1cn([C@H]2C[C@H](O)[C@@H](CNCC3=Cc4cc(O)ccc4OC3)O2)c(=O)[nH]c1=O	none (no result: Runt-CBFb FRET, Runt-SMMHC FRET, RanGTP-Imp inh, MEX-5 binding)
COC(=O)C(C)N1C(=O)S/C(=C\c2ccc(-c3ccc(C(=O)O)cc3C)o2)C1=O (configuration not stated)	RanGTP-Imp inh 17 (no result: Runt-CBFb FRET, Runt-SMMHC FRET)
CSCC[C@H](NC(=O)N1CCn2c1nc1ccccc12)C(=O)NCc1ccco1	none (no result: Runt-CBFb FRET, Runt-SMMHC FRET)
O=c1[nH]c(N/N=C/c2ccccc2)nc2ccccc12	Runt-SMMHC FRET 50, RanGTP-Imp inh inconclusive
COc1ccc(NC(=O)NS(=O)(=O)c2ccc(C)cc2)cn1	MEX-5 binding -49.8 (no result: Runt-CBFb FRET, Runt-SMMHC FRET)
COCCn1c(=NC(=O)c2ccc3c(c2)OCO3)c(C#N)cc2c(=O)n3cccc(C)c3nc21	Runt-CBFb FRET 105.2, Runt-SMMHC FRET 118.2, RanGTP-Imp inh 43.0 (no result: KLK7 zymogen act)
CCc1cc2c(=O)nc3n(c2s1)Cc1ccccc1/C3=C(/O)c1cccc([N+](=O)[O-])c1	none (no result: KLK7 zymogen act)
O=C(CNC(=O)c1ccccc1Br)NCC(c1ccco1)N1CCCCC1 (configuration not stated)	none (no result: Runt-CBFb FRET, Runt-SMMHC FRET, RanGTP-Imp inh, MEX-5 binding)
CCN1C(=O)/C(=C2/Sc3ccccc3N2CC)SC1=S	RanGTP-Imp inh inconclusive (no result: Runt-CBFb FRET, Runt-SMMHC FRET)
COc1cc(NC(=O)NS(=O)(=O)c2ccc(C)cc2)cc(OC)c1	none
Cc1ccc2sc(C)[n+](CCCS(=O)(=O)[O-])c2c1	none
CC1CC1c1ccc(/C=C(\C#N)C(=O)Nc2cc(Cl)ccc2Cl)o1 (configuration not stated)	RanGTP-Imp inh 24
CCN1C=CC2=C(C#N)C(N)C(C#N)(C#N)C(c3ccccc3C(F)(F)F)C2C1 (configuration not stated)	Runt-CBFb FRET 76, Runt-SMMHC FRET 83, RanGTP-Imp inh 58, MEX-5 binding -32
Cc1ccc(S(=O)(=O)c2cc3c(=O)n4ccccc4nc3n(C)c2=N)cc1	Runt-CBFb FRET 97, Runt-SMMHC FRET 62, RanGTP-Imp inh 174
Cc1ccc(S(=O)(=O)c2cc3c(=O)n4ccccc4nc3n(CCc3ccccc3)c2=N)cc1	RanGTP-Imp inh 64, MEX-5 binding -32 (no result: Runt-CBFb FRET, Runt-SMMHC FRET)
CN1CCCc2cc(C=O)ccc21	none
COc1ccc(C2C(C#N)=C(SC)NC3=C2C(=O)CC(C)(C)C3)cc1 (configuration not stated)	none
Cc1ccccc1NC(=O)CN1C(=O)S/C(=C\c2ccc(-c3cccc(C(=O)O)c3C)o2)C1=O	none
N#Cc1c(-c2ccc(F)cc2)c2c([nH]c1=O)-c1ccccc1OC2	Runt-CBFb FRET 60, Runt-SMMHC FRET 80, RanGTP-Imp inh 101
Cc1ccc(S(=O)(=O)c2cc3c(=O)n4ccccc4nc3n(C3CCCC3)c2=N)cc1	RanGTP-Imp inh 123 (no result: Runt-CBFb FRET, Runt-SMMHC FRET)
CC(C)Cc1ccc(/C=C/C(=O)N2CCOCC2)cc1	RanGTP-Imp inh 18
Cn1nc(C(=O)NCC2CCCO2)c2ccccc2c1=O (configuration not stated)	none
CCCCCCc1cc2cc(-c3nnc(-c4ccccc4OC)o3)c(=O)oc2cc1O	Runt-SMMHC FRET 58, RanGTP-Imp inh 136
COc1cccc(CNC(=O)c2cccc(Br)c2)c1	RanGTP-Imp inh 30.4
COc1ccc(NC(=O)CCl)cn1	MEX-5 binding -60.4 (no result: KLK7 zymogen act)
CCOc1ccc(NC(=S)NNC(=S)Nc2cccc(C(F)(F)F)c2)cc1	RanGTP-Imp inh 22
O=C(O)C1CCCCC1C(=O)Nc1ccc(Cl)cc1Cl (configuration not stated)	none
CCC(C)[C@H](NC(=O)N1CCCCC1)C(=O)OC (some centres not stated)	RanGTP-Imp inh 23
O=c1[nH]c(COc2ccc(Cl)cc2Br)nc2ccccc12	none (no result: Runt-CBFb FRET, Runt-SMMHC FRET)
CCCNC(=O)c1cc(C2CCCN(C(=O)C3CCCCC3)C2)on1 (configuration not stated)	none (no result: Runt-CBFb FRET, Runt-SMMHC FRET, RanGTP-Imp inh, MEX-5 binding)
CCOc1c(C=C(C#N)C#N)c2ccccc2n1CC	MEX-5 binding -38.7
CCCCCCc1cc2cc(C(=O)Nc3ccccc3OC)c(=O)oc2cc1O	Runt-CBFb FRET 133, Runt-SMMHC FRET 63, RanGTP-Imp inh 93

Screening results from PubChem BioAssay.
